Data on eight molecules can be found in ChEMBL document CHEMBL3425415, “An antibacterial ortho-quinone diterpenoid and its derivatives from Caryopteris mongolica” (2015).

Common to all, as to type: functional
In experiment [1] the test system is Staphylococcus aureus. Description: Antibacterial activity against Staphylococcus aureus assessed as growth inhibition at 50 ug/disc after 24 hrs by disc diffusion method. As to conditions: for zone of inhibition at 50 µg/disc: read-out: DIZ. In a few lines: (§1)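 Disc diffusion: 100 µL of each bacterial culture (10^6 CFU/mL), grown 18 h in nutrient broth, spread onto meat peptone agar in Petri dishes. Compound-loaded discs applied. Plates incubated 24 h at 37 °C. Inhibition zone diameter measured in mm. Treatments replicated 3-5 times, reported as mean ± S.E.M.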
On the technique in general: Agar diffusion results depend on both activity and mobility in agar.

The subject of experiment [2] is Staphylococcus epidermidis. In words: Antibacterial activity against Staphylococcus epidermidis assessed as growth inhibition at 50 ug/disc after 24 hrs by disc diffusion method. The conditions noted are these: for zone of inhibition at 50 µg/disc: read-out: DIZ. In a few lines:
as §1

The test system of experiment [3] is Enterococcus faecalis. Description: Antibacterial activity against Enterococcus faecalis assessed as growth inhibition at 50 ug/disc after 24 hrs by disc diffusion method. As to conditions: for zone of inhibition at 50 µg/disc: read-out: DIZ. An outline of the steps: as §1
The subject of experiment [4] is Micrococcus luteus. Description: Antibacterial activity against Micrococcus luteus assessed as growth inhibition at 50 ug/disc after 24 hrs by disc diffusion method. As to conditions: for zone of inhibition at 50 µg/disc: read-out: DIZ. An outline of the steps: as §1
Experiment [5] has as its system Staphylococcus aureus. Description: Antibacterial activity against Staphylococcus aureus assessed as growth inhibition at 5 ug/disc after 24 hrs by disc diffusion method. As to conditions: read-out: DIZ. In a few lines: as §1
Experiment [6] concerns Staphylococcus epidermidis. Description: Antibacterial activity against Staphylococcus epidermidis assessed as growth inhibition at 5 ug/disc after 24 hrs by disc diffusion method. The conditions noted are these: read-out: DIZ. In a few lines: (§2)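 Disc diffusion: 100 µL inoculum (10^6 CFU/mL, grown 18 h in nutrient broth) spread on meat peptone agar plates; discs applied and incubated 24 h at 37 °C. Inhibition zone diameters measured in mm; 3-5 replicates, mean ± S.E.M.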

Experiment [7] deals with Micrococcus luteus. In words: Antibacterial activity against Micrococcus luteus assessed as growth inhibition at 5 ug/disc after 24 hrs by disc diffusion method. The conditions noted are these: read-out: DIZ. In a few lines: as §2
The test system of experiment [8] is Staphylococcus aureus. In words: Antibacterial activity against Staphylococcus aureus assessed as growth inhibition at 500 ug/disc after 24 hrs by disc diffusion method. The conditions noted are these: for zone of inhibition at 500 µg/disc: read-out: DIZ. In a few lines: as §2
The test system of experiment [9] is Staphylococcus epidermidis. In words: Antibacterial activity against Staphylococcus epidermidis assessed as growth inhibition at 500 ug/disc after 24 hrs by disc diffusion method. The conditions noted are these: for zone of inhibition at 500 µg/disc: read-out: DIZ. In a few lines: as §1
Experiment [10] concerns Enterococcus faecalis. In words: Antibacterial activity against Enterococcus faecalis assessed as growth inhibition at 500 ug/disc after 24 hrs by disc diffusion method. The conditions noted are these: read-out: DIZ. In a few lines:
as §1

Experiment [11] deals with Micrococcus luteus. In words: Antibacterial activity against Micrococcus luteus assessed as growth inhibition at 500 ug/disc after 24 hrs by disc diffusion method. An outline of the steps:
as §1

Experiment [12] deals with Enterococcus faecalis. Description: Antibacterial activity against Enterococcus faecalis assessed as growth inhibition at 5 ug/disc after 24 hrs by disc diffusion method. As to conditions: read-out: DIZ. In a few lines:
as §2

Experiment [13] relates to Staphylococcus aureus. Description: Antibacterial activity against Staphylococcus aureus assessed as growth inhibition at 25 ug/disc after 24 hrs by disc diffusion method. The conditions noted are these: read-out: DIZ. In a few lines:
as §1

The subject of experiment [14] is Staphylococcus epidermidis. In words: Antibacterial activity against Staphylococcus epidermidis assessed as growth inhibition at 25 ug/disc after 24 hrs by disc diffusion method. The conditions noted are these: read-out: DIZ. In a few lines:
as §1

In experiment [15] the test system is Enterococcus faecalis. In words: Antibacterial activity against Enterococcus faecalis assessed as growth inhibition at 25 ug/disc after 24 hrs by disc diffusion method. The conditions noted are these: read-out: DIZ. An outline of the steps:
as §1

Experiment [16] deals with Micrococcus luteus. In words: Antibacterial activity against Micrococcus luteus assessed as growth inhibition at 25 ug/disc after 24 hrs by disc diffusion method. As to conditions: read-out: DIZ. An outline of the steps: as §1

The structures appear in SMILES notation. The source made the active and inactive calls. No cut-off for these calls is given here.

For the molecule `C[C@@H]1C[C@@]12C(=O)OC(=O)C1=C(C(=O)C[C@H]3C(C)(C)CCC[C@]13C)[C@H]2O`, the “growth inhibition (GI)” value (with Staphylococcus aureus [1]; in experiment [2]; in the experiment with Enterococcus faecalis [3]; in the experiment with Micrococcus luteus [4]) was “inactive” each time.
In the case of `NC[C@H]1O[C@H](O[C@H]2[C@H](O)[C@@H](O[C@H]3O[C@H](CO)[C@@H](O)[C@H](N)[C@H]3O)[C@H](N)C[C@@H]2N)[C@H](O)[C@@H](O)[C@@H]1O` [KANAMYCIN], the values for the zone of inhibition at 5 µg/disc (in the experiment with Staphylococcus aureus [5]; in experiment [6]; with Micrococcus luteus [7]) were 16.3 mm, 20.5 mm and 16 mm, respectively. The zone of inhibition at 50 µg/disc in the experiment on Enterococcus faecalis [3] was determined as 17.9 mm.
Turning to `C[C@H]1C[C@]12C(=O)OC(=O)C1=C(C(=O)C[C@H]3C(C)(C)CCC[C@]13C)[C@H]2O`, the “growth inhibition (GI)” value (with Staphylococcus aureus [8]; in the experiment on Staphylococcus aureus [1]; in experiment [2]; in [9]; in the experiment with Enterococcus faecalis [3]; in the experiment on Micrococcus luteus [4]) was “inactive” each time. For the same molecule, in the experiment with Micrococcus luteus [11], the “growth inhibition (GI)” value was “inactive”. The zone of inhibition at 500 µg/disc with Enterococcus faecalis [10] worked out at 9.6 mm.
Take `CC(C)c1cc2c(c(O)c1O)[C@@]1(C)CCCC(C)(C)C1=C(O)C2=O` [14-DEOXYCOLEON U]: the zone of inhibition at 500 µg/disc is 17.8 mm with Staphylococcus aureus [8], 18.2 mm in [9], 16.8 mm with Enterococcus faecalis [10] and 14.8 mm in the experiment with Micrococcus luteus [11] (read-out: DIZ). In addition, the zone of inhibition at 50 µg/disc was determined as 10.2 mm with Staphylococcus aureus [1], 10.2 mm in experiment [2], 10.5 mm in the experiment on Enterococcus faecalis [3] and 9 mm in the experiment with Micrococcus luteus [4].
Take `CC1=C(C)[C@@H]2CC(=O)C3=C(C(=O)C(=O)[C@]4(C[C@@H]4C)[C@@H]3O)[C@@]2(C)CC1`: the zone of inhibition at 5 µg/disc with Staphylococcus aureus [5] is 12.9 mm; in [6], 15.9 mm; in the experiment with Enterococcus faecalis [12], 23.2 mm; with Micrococcus luteus [7] it was 16.3 mm. The results for the zone of inhibition at 500 µg/disc (with Staphylococcus aureus [8]; in experiment [9]; in the experiment on Enterococcus faecalis [10]) were 30.6 mm, 29.3 mm and 28.7 mm, respectively. The figures for the zone of inhibition at 50 µg/disc (in the experiment with Staphylococcus aureus [1]; in [2]; with Enterococcus faecalis [3]) were 22.6 mm, 24.1 mm and 24 mm, respectively. Further, the zone of inhibition at 25 µg/disc with Staphylococcus aureus [13] turned out to be 21.5 mm; in experiment [14] it was 23.2 mm; with Enterococcus faecalis [15], 22 mm; in the experiment with Micrococcus luteus [16], 27.9 mm.
`CC1=C(C)[C@@H]2CC(=O)C3=C(C(=O)OC(=O)[C@@]4(C[C@H]4C)[C@@H]3O)[C@@]2(C)CC1`: the “growth inhibition (GI)” value (in the experiment with Staphylococcus aureus [1]; in experiment [2]; in the experiment with Enterococcus faecalis [3]; with Micrococcus luteus [4]) was “inactive” throughout.
As for `CC(C)c1cc2c(c(O)c1O)[C@@]1(C)CCCC(C)(C)[C@@H]1CC2=O` [DEMETHYLCRYPTOJAPONOL], in the experiment with Staphylococcus aureus [8], the zone of inhibition at 500 µg/disc is 15.8 mm. Moreover, the zone of inhibition at 50 µg/disc came to 11.8 mm in the experiment on Staphylococcus aureus [1], 13.7 mm in experiment [2], 11.3 mm in the experiment with Enterococcus faecalis [3] and 9 mm in the experiment with Micrococcus luteus [4]. Besides, the zone of inhibition at 5 µg/disc in experiment [6] is 16 mm; with Enterococcus faecalis [12] it was 15.2 mm; in the experiment on Micrococcus luteus [7], 13.5 mm.
As to `CC(C)c1cc2c(c(O)c1O)[C@@]1(C)CCCC(C)(C)[C@@H]1[C@@H](O)C2=O` [6-ALPHA-HYDROXYDEMETHYL-CRYPTOJAPONOL], the zone of inhibition at 500 µg/disc in the experiment on Staphylococcus aureus [8] was 22.5 mm. In addition, the zone of inhibition at 50 µg/disc with Staphylococcus aureus [1] was 11 mm; in experiment [2] it was 11.5 mm; in the experiment on Enterococcus faecalis [3], 13.8 mm; in the experiment on Micrococcus luteus [4], 9.1 mm. Also, the zone of inhibition at 5 µg/disc in experiment [6] was determined as 21.2 mm; with Enterococcus faecalis [12], 20.2 mm; in the experiment on Micrococcus luteus [7] it was 17.7 mm.
